Reference: ChEMBL document CHEMBL2010686, “Influence of the active compounds of Perilla frutescens leaves on lipid membranes” (J Nat Prod, 2012)
The source made the active and inactive calls. No cut-off for these calls is given here.

Columns and labels:
Lipid bilayer [1] = assay: Binding affinity to 1,2-dimyristoyl-sn-glycero-3-phosphocholine bilayer assessed as change in main phase transition temperature at low concentration by differential scanning calorimetry; assay type: physicochemical
Method in brief: (§1)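 Differential scanning calorimetry on 15 mM multilamellar DMPC vesicles in 50 mM sodium phosphate (ionic strength 154 mM with NaCl, pH 7.5). Terpenoid added in MeOH (below 10 μL); the x = 0 control received 10 μL MeOH. Terpenoid mole fraction varied from 0 to 0.15. Main-transition Tm, pretransition temperature and transition enthalpy were read from the thermograms.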

Lipid bilayer [2] = assay: Binding affinity to 1,2-dimyristoyl-sn-glycero-3-phosphocholine bilayer assessed as decrease in main phase transition temperature at high concentration by differential scanning calorimetry (reference value: 24.4 deg C); assay type: physicochemical; method in brief: as §1
[3] = 1,2-dimyristoyl-sn-glycero-3-phosphocholine bilayer-water partition coefficient, K of the compound at 300 uM by isothermal titration calorimetry at 35 deg C; assay type: physicochemical; settings: DMPC vesicles/water
Method in brief: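 DMPC vesicles hydrated in 50 mM sodium phosphate (ionic strength 154 mM with NaCl, pH 7.5), extruded at 35 °C through 100 nm filters. Lipid suspension (1–20 mM) injected in small aliquots into ~300 μM terpenoid in the ITC cell (1.409 mL). Integrated heats per injection fitted with a dilution-heat term to give K and ΔH. ΔG0 = −RTln(55.5K). ΔCP from linear regression of ΔH versus temperature.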

Lipid bilayer [4] = assay: Binding affinity to Me-5-DSA labelled 1,2-dimyristoyl-sn-glycero-3-phosphocholine bilayer containing assessed as change in membrane fluidity by electron paramagnetic resonance spectroscopy
Method in brief: (§2)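 DMPC membranes carrying a spin label, either pure or with terpenoid at 15 mol % (Me-5-DSA also over a concentration series). Samples held in hematocrit tubes and equilibrated 10 min at 35 °C. X-band spectra (~9.4 GHz, ~2 mW, 100 kHz modulation, 1 G amplitude), usually five scans summed. Order parameter from hyperfine splittings. Rotational correlation times from central-line width and line heights as a fluidity measure.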

Lipid bilayer [5] = assay: Binding affinity to Me-16-DSA labelled 1,2-dimyristoyl-sn-glycero-3-phosphocholine bilayer containing assessed as change in membrane fluidity by electron paramagnetic resonance spectroscopy; method in brief: as §2
Lipid bilayer [6] = assay: Binding affinity to 5-DSA labelled 1,2-dimyristoyl-sn-glycero-3-phosphocholine bilayer containing assessed as change in membrane fluidity by electron paramagnetic resonance spectroscopy; method in brief: as §2
Lipid bilayer [7] = assay: Binding affinity to CSL labelled 1,2-dimyristoyl-sn-glycero-3-phosphocholine bilayer containing assessed as change in membrane fluidity by electron paramagnetic resonance spectroscopy; method in brief: as §2
Lipid bilayer [8] = assay: Binding affinity to 1,2-dimyristoyl-sn-glycero-3-phosphocholine bilayer assessed as increase in pre-transition temperature at low concentration by differential scanning calorimetry (reference value: 12.7 deg C); assay type: physicochemical; method in brief: as §1

Structure (SMILES) | Activity (Lipid bilayer [1]) | T (Lipid bilayer [2]) [°C] | Ko [3] [M⁻¹] | Activity (Lipid bilayer [4]) | Activity (Lipid bilayer [5]) | Activity (Lipid bilayer [6]) | Activity (Lipid bilayer [7]) | T (Lipid bilayer [8]) [°C] | Activity [3]
C=C(C)C1CC=C(C=O)CC1 (stereo not drawn) [PERILLALDEHYDE] | Not Active | 19.4 | 215 | inactive | inactive | inactive | inactive | – | –
C=C(C)[C@H]1CC=C(C)CC1 [D-LIMONENE] | Not Active | 16.3 | 10900 | inactive | inactive | inactive | inactive | 14.5 | –
C=C(C)[C@@H]1CC=C(C(=O)O)CC1 [PERILLIC ACID] | – | – | – | – | – | – | – | – | Not Active
C=C(C)[C@@H]1CC=C(CO)CC1 [PERILLYL ALCOHOL] | Not Active | 19.4 | 305 | inactive | inactive | inactive | inactive | – | –
